Measured values gathered from unrelated publications.
Compare with care: the assays were run in different laboratories. In brackets after ≈: the same amount, converted by molar mass.

| Structure (SMILES) | organism | assay | test system | setting | quantity | result |
| --- | --- | --- | --- | --- | --- | --- |
| COC(=O)c1cc(-c2cccc(NC(=S)Nc3ccccc3)c2)on1 | Mycobacteroides chelonae | microbial growth, broth dilution | ATCC35752 | 48 h | MIC | > 64 µg/mL |
| Cc1cc(C2CCCCC2)n(O)c(=O)c1 | Candida albicans | microbial growth | ATCC90028 | – | MIC80 | 1.9 µM (≈ 0.394 µg/mL) |
| O=C(O)CSc1ncnc2cc(-c3cc4ccccc4s3)sc12 | Murine coronavirus | viral replication | – | 1 µM, 10 h | inhibition | -36% |
| Cc1ccc(-c2nc3ccccc3c(=O)n2-c2cccc(O)c2)cc1 | Enterococcus faecium | microbial growth, broth dilution | NCTC7171 | – | MIC | > 128 µg/mL |
| COC(=O)c1cc(-c2cccc(NC(=S)Nc3ccc(F)cc3F)c2)on1 | Mycobacteroides chelonae | microbial growth, broth dilution | ATCC35752 | 48 h | MIC | 16 µg/mL (≈ 41.1 µM) |
| CN(C)C(=O)/C(C#N)=C/c1ccc(-c2nc3cnc4[nH]ccc4c3n2C2CCCCC2)o1 | Murine coronavirus | viral replication | – | 1 µM, 10 h | inhibition | 36% |
| CCC(=O)N1CCN(c2ccc(-n3c(=O)ccc4cnc5ccc(-c6cnc7ccccc7c6)cc5c43)cc2C(F)(F)F)CC1 | Plasmodium berghei | parasite growth, luciferase | human | liver stage | IC50 | 0.41 µM |
| c1ccc2c(c1)CCc1ccccc1C2OCCN1CCNCC1 | Trypanosoma brucei | parasite growth | – | – | EC50 | 9.32 µM |
| COC(=O)c1cc(-c2cccc(NC(=O)Nc3ccc(C)c(Cl)c3)c2)on1 | Mycobacteroides chelonae | microbial growth, broth dilution | ATCC35752 | 48 h | MIC | > 64 µg/mL |
| O=C(Nc1cccc(Cl)c1)Nc1ncc(CCNc2ncnc3ccsc23)s1 | Plasmodium berghei | parasite growth, luciferase | human | liver stage | IC50 | 4.2 µM |
| O=c1c2ccccc2nc(/C=C/c2ccc(F)cc2)n1-c1cccc([N+](=O)[O-])c1 | Enterococcus faecium | microbial growth, broth dilution | NCTC7171 | – | MIC | > 128 µg/mL |
| COC(=O)c1cc(-c2cccc(NC(=O)Nc3cccc(Br)c3)c2)on1 | Mycobacteroides chelonae | microbial growth, broth dilution | ATCC35752 | 48 h | MIC | > 64 µg/mL |
| O=c1c2ccccc2nc(/C=C/c2ccc3c(c2)OCO3)n1-c1cccc(O)c1 | Enterococcus faecium | microbial growth, broth dilution | NCTC7171 | – | MIC | > 128 µg/mL |
| COC(=O)c1cc(-c2cccc(NC(=S)Nc3ccc(C#N)cc3)c2)on1 | Mycobacteroides chelonae | microbial growth, broth dilution | ATCC35752 | 48 h | MIC | 64 µg/mL (≈ 169 µM) |
| Nc1ccc(/C=C/c2nc3ccccc3c(=O)n2-c2cccc(O)c2)cc1 | Enterococcus faecium | microbial growth, broth dilution | NCTC7171 | – | MIC | > 128 µg/mL |
| COC(=O)c1cc(-c2cccc(NC(=O)Nc3ccc(F)c(F)c3)c2)on1 | Mycobacteroides chelonae | microbial growth, broth dilution | ATCC35752 | 48 h | MIC | > 64 µg/mL |
| N#Cc1ccc(/C=C/c2nc3ccccc3c(=O)n2-c2cccc([N+](=O)[O-])c2)cc1 | Enterococcus faecium | microbial growth, broth dilution | NCTC7171 | – | MIC | > 128 µg/mL |
| Cc1cc(Cc2ccccc2)n(O)c(=O)c1 | Candida albicans | microbial growth | ATCC90028 | – | MIC80 | 1.2 µM (≈ 0.258 µg/mL) |
| O=c1c2ccccc2nc(/C=C/c2ccc(F)cc2)n1-c1cccc(O)c1 | Enterococcus faecium | microbial growth, broth dilution | NCTC7171 | – | MIC | 128 µg/mL (≈ 357 µM) |
| Cl.O[C@]12C=C(c3nccc4c3[nH]c3ccccc34)[C@@H]3CCN(CCCC/C=C\CC1)C[C@@]31C[C@@H]3/C=C\CCCCN3[C@H]12 | Mycobacterium intracellulare | microbial growth, resazurin | ATCC23068 | – | IC50 | 0.12 µg/mL |
